Assay: Toxicity liver stage against HepG2, at 10uM
Type: cell-based
Design: test concentration 10 uM, cell line HepG2-A16-CD81EGFP
Settings: human, HepG2-A16-CD81EGFP cells; read-out: INHIBITION
Procedure, shortened: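 Uninfected HepG2-A16-CD81EGFP cells, 3 × 10^3 per well, 1536-well, plated on prespotted compound at 10 μM final, parasite-free screening media added to match infected plates; puromycin 10 μM positive, DMSO 0.5% negative; run in parallel with 48 h PbLuc assay at 37 °C, 5% CO2; viability by CellTiter-Glo luminescence, normalized to controls.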

| SMILES | cytotoxicity at 10 µM [%] |
| --- | --- |
| Cc1cc(N2CCC(O)CC2)nc(C)n1 | -74.7 |
| CN1C[C@@H](F)[C@@H](OCc2nc3ccccc3n2C)C1 | 0.876 |
| O=C(CCc1ccc(-n2cnnn2)cc1)Nc1nncs1 | -1.14 |
| O=C(CCCn1cnc2ccccc2c1=O)Nc1nc[nH]n1 | -4.84 |
| CCOc1ccc(NC(=O)NCC(C)(O)c2cccs2)cc1 (stereo not drawn) | -0.579 |
| O=C(C1CCOCC1)N1C[C@H]2CNC[C@H]2C1 | -8.58 |
| CCCS(=O)(=O)N1CCC2(CC1)COCCN(C(C)=O)C2 | 15.9 |
| CN1C(=O)CC2(CCN(S(=O)(=O)c3cccs3)CC2)c2ccccc21 | 1.86 |
| C[C@@H]1C[C@@H]2CCN(Cc3nccs3)C[C@H]2O1 | -3.15 |
| COCCN1CCCC12CCCN(c1nncs1)C2 (stereo not drawn) | 9.79 |
| O=S(=O)(C1CC1)N1CCn2c(Cn3cccn3)cnc2C1 | 12.4 |
| Cn1nc(CN2CCCC2)c2c1CN(C(=O)c1ccncc1F)CC2 | -154 |
| CCCS(=O)(=O)N1CCC2(CCCN(c3ncc(F)cn3)C2)C1 (stereo not drawn) | 13.4 |
| Fc1cccc(N2CCOC3(CCCN(c4cnccn4)C3)C2)c1 (stereo not drawn) | 5.89 |
| COc1cccc(CC(=O)N2Cc3nccn3CC(CN(C)C)C2)c1 (stereo not drawn) | -135 |
| O=C(c1cnccn1)N1CCC2(CCCN(Cc3ccoc3)C2)C1 (stereo not drawn) | -139 |
| Cc1ccc(-c2csc(N)c2C#N)c(C)c1 | 10.5 |
| O=C(NCCN1CCC(c2cccs2)CC1)c1ccccc1C(F)(F)F | -20.2 |
| CN(C)C(=O)CO[C@@H]1CC[C@H]2[C@H]1OCCN2C(=O)C1CCOCC1 | -7.56 |
| COc1ccc(CCC(=O)N(C)Cc2c(C)nn(C)c2C)cc1 | -0.734 |
| CC(=O)Nc1ncc(S(=O)(=O)Nc2ccccc2)s1 | 6.72 |
| CCC(C)c1noc(C2CCN(C(=O)Cn3nc(C)cc3C)CC2)n1 (stereo not drawn) | 6.58 |
| CC1(c2ncc(CN3CCSCC3)cn2)CCCCO1 (stereo not drawn) | 2.12 |

| SMILES | cytotoxicity at 10 µM [%] |
| --- | --- |
| COc1ccc(S(=O)(=O)N2CCC[C@@H]3CN(C(=O)C4CC4)C[C@@H]32)cc1F | 3.75 |
| CN(C)C(=O)C1(c2cnccn2)CCCN1C(=O)Cc1ccsc1 (stereo not drawn) | -1.84 |
| O=C(NCC1(O)COCCN(Cc2cccc(O)c2)C1)c1ccccn1 (stereo not drawn) | -4.29 |
| CNC(=O)C1(CCCc2cccnc2)CCCCN1 (stereo not drawn) | 2.34 |
| Cc1ccc(-n2cnc(Cl)c2CO)cc1 | -0.303 |
| Cc1cnn(Cc2cccc(OCC(N)=O)c2)c1 | -2.84 |
| Cc1ncc(CNC(=O)N(C)Cc2ccc([S+](C)[O-])cc2)s1 (stereo not drawn) | 9.35 |
| CCCN(CC1COc2ccccc2O1)C(=O)CCN1C(=O)CCC1=O (stereo not drawn) | -37 |
| N#Cc1ccc(CN2CCOCC2)cc1 | -9.32 |
| CN(CC(O)C(F)(F)F)C(=O)Nc1cccc(C(F)F)c1 (stereo not drawn) | 5.46 |
| CN(C)c1cccc(C(=O)Nc2ccn(CCc3ccncc3)n2)c1 | 0.209 |
| O=C(NCCNCc1cccc2c1OCCCO2)C1CCCC1 | 8.08 |
| O=C(C1CC1)N1CCC(c2nc(-c3ccccc3)n[nH]2)CC1 | -4.15 |
| COc1cccc(CCCN2CCC(N(C)S(C)(=O)=O)CC2)c1 | -3.88 |
| CC(=O)c1cccc(NC(=O)CN2CCCCC2C(=O)N2CCCC2)c1 (stereo not drawn) | -8.82 |
| Cc1ccc(N2CCCC(N(C)Cc3nc(C)c(C)o3)C2)nn1 (stereo not drawn) | 3.15 |
| CSC(C)(C)CNC(=O)NC1CCN(CC=C(C)C)CC1 | -6.45 |
| O=C(CCN1CCCC1c1cccc2c1OCCO2)N1CCCCC1 (stereo not drawn) | 2.43 |
| CCC(=O)NC1CCN(c2cccc(OC(F)(F)F)c2)C1=O (stereo not drawn) | -11.5 |
| Cc1nn(C)c(C)c1OCC(=O)NCC(O)c1ccco1 (stereo not drawn) | -4.71 |
| CCC(CNC(=O)c1ccccn1)N1CCc2ccccc2C1 (stereo not drawn) | 1.02 |
| CCNC(=O)N1CCC(n2ccc(C(F)(F)F)n2)CC1 | 10.5 |
| CCc1cc(NC(=O)C(c2cccc(F)c2)N2CCOCC2)[nH]n1 (stereo not drawn) | -10.3 |

| SMILES | cytotoxicity at 10 µM [%] |
| --- | --- |
| CC(C(=O)NCc1cn2cc(Br)ccc2n1)S(C)(=O)=O (stereo not drawn) | -16.4 |
| CC(NC(=O)c1csnn1)c1ccc(OCC2CC2)c(F)c1 (stereo not drawn) | -1 |
| O=C(NCCCOCC1CCCO1)c1cccnc1N1CCOCC1 (stereo not drawn) | 3.68 |
| CC(C)(C)c1noc(CNc2ccccc2N2CCC(O)CC2)n1 | 0.965 |
| O=C(O)[C@H]1CCCN1CCOc1cccc(Cl)c1 | 17 |
| CC(C)(C)CC(=O)NCCCn1cncn1 | -4.34 |
| O=c1c2cccnc2cnn1CC(O)c1cccc(C(F)(F)F)c1 (stereo not drawn) | -3.67 |
| O=C(Nc1ccc(Cn2cccn2)cc1)N1CCC2(CC1)OCCO2 | 6.09 |
| Cc1nn(CC(=O)Nc2cccc(F)c2)c(N)c1C#N | 17.9 |
| Cc1nc(CNC(=O)Nc2ccc3c(ccn3CCN(C)C)c2)no1 | -21.8 |
| O=C(CN1CCCc2c(F)cc(Br)cc21)N1CCCC1 | -1.26 |
| CN(Cc1ccc([S+](C)[O-])cc1)c1ccccn1 (stereo not drawn) | -7 |
| CNC(=O)CN(C(=O)c1ccc(SC)o1)c1cccc(F)c1 | 10.3 |
| CC(C)c1ncc(Cl)c(C(=O)N2CCN(C3CC3)CC2)n1 | 3.78 |
| CCc1nc(C(=O)N2CCN(C)c3ccccc32)c[nH]1 | 1.16 |
| Cc1cc2ccccc2n1CC(=O)Nc1ccnn1CC1CCOC1 (stereo not drawn) | 7.77 |
| O=C1C(N2CCN(c3ccc(O)cc3)CC2)CCN1C1CCOCC1 (stereo not drawn) | 12.6 |
| O=C(c1ccsc1)N1CCN(CC(O)c2cccc(F)c2)CC1 (stereo not drawn) | -46.7 |
| Cc1cc(NC(=O)C(c2cccc(F)c2)N2CCOCC2)ccn1 (stereo not drawn) | 0.278 |
| CSCC(CCO)NC(=O)Nc1cc(C)ccc1C (stereo not drawn) | -17 |
| COCCNC(=O)C[C@@H]1COC[C@H]2CN(Cc3cccnc3)C[C@@H]12 | 2.13 |
| CC(C)CNC(=O)c1ccc2nnc(C3CCN(S(C)(=O)=O)C3)n2c1 (stereo not drawn) | 5.09 |
| NCC1CN(C(=O)c2cccc(-n3cccn3)c2)CCO1 (stereo not drawn) | -1.56 |

| SMILES | cytotoxicity at 10 µM [%] |
| --- | --- |
| CC(=O)c1cn(CC(=O)N2CCC(O)(CO)CC2)c2ccccc12 | 1.13 |
| Cc1nc2c(c(N3CCCOCC3)n1)CCN(c1nccs1)CC2 | 3.08 |
| Cc1nc2c(C)cccc2cc1C(=O)N1CCC2(CC1)NCCNC2=O | -0.0638 |
| Cc1cccc(C)c1OC1CN(Cc2cnc(N3CCCC3)nc2)C1 | 1.35 |
| CNc1ncc(CN(C)Cc2cc(O)c3cc(F)ccc3n2)cn1 | 1.95 |
| Cc1cc(-n2cccn2)ccc1CN1CCC(O)(CN2CCCCC2)C1 (stereo not drawn) | 6.2 |
| CC[C@H]1COCCN1C(=O)c1cnc(C(C)C)nc1C | 8.51 |
| CN(CC1Cc2ccccc2CN1C)C(=O)CSc1nccn1C (stereo not drawn) | -10.8 |
| CC(C)c1cc(N2CCC3(CC2)CN(C)CCN3C)ncn1 | -16.2 |
| CCC(C)Oc1ccc(CNCCNC(C)=O)cc1OC (stereo not drawn) | -8.09 |
| CC(C(=O)N(C)C)N1CCc2onc(-c3cccc(F)c3)c2C1 (stereo not drawn) | -6.93 |
| CCn1c(C)nnc1SCCNC(=O)c1cccc2ccnn12 | -54.6 |
| CCCc1nc(N2CCCC(CCOC)C2)c2cnn(C)c2n1 (stereo not drawn) | 12.1 |
| OCC1COCCN(Cc2cc(C3CCCCC3)no2)C1 (stereo not drawn) | 6.44 |
| COc1cccc2c1OCC(C(=O)NCCc1nc3c(s1)CCC3)C2 (stereo not drawn) | -39.6 |
| c1ccc(OCc2noc(CN3CCN(C4CCCC4)CC3)n2)cc1 | -6.66 |
| COCCN1CCC2(CC1)CC(c1ccccc1)C(=O)N2C (stereo not drawn) | 7.91 |
| Cc1nc(CNc2nc3c(s2)c(C)nn3C)cs1 | -109 |
| CCN(Cc1ccncc1)c1nc(C)nc2oc(C)nc12 | -50.6 |
| N[C@H]1CN(C(=O)c2cnc3cc(Cl)ccc3c2O)C[C@@H]1C1CC1 | -44.1 |
| CCCn1ccnc1CN1CCC(O)(CN2CCCCC2)C1 (stereo not drawn) | -6.12 |
| CCOc1ccc(C(=O)CCC(=O)N(C)Cc2cnccn2)cc1C | 1.39 |
| CC(C)Oc1cccc(CN2CCC(C(C)N3CCOCC3)CC2)c1 (stereo not drawn) | -5.84 |

| SMILES | cytotoxicity at 10 µM [%] |
| --- | --- |
| Cc1ncsc1CCCn1ccnc1-c1cc2n(n1)CCCNC2 | 3.28 |
| O=C1N(CCCc2ccccc2)CCCC1(O)CNCc1ccccc1 (stereo not drawn) | 10.4 |
| CC(NCc1ccccc1Cl)c1ccc2[nH]c(=O)[nH]c2c1 (stereo not drawn) | -9.7 |
| O=C(CSc1ccccc1F)NS(=O)(=O)c1ccc2c(c1)OCCO2 | -4.36 |
| CC(=O)Nc1nc(C(=O)N2CCCC2c2noc(C(C)C)n2)cs1 (stereo not drawn) | -20.1 |
| CCn1ccnc1CN1CCCC1c1noc(C2CC2)n1 (stereo not drawn) | -17.4 |
| Cc1nc(C2CCCN(C(=O)c3cc(Cl)c[nH]3)C2)sc1C (stereo not drawn) | -21.5 |
| Cc1nc(C)n(C2CCCN(C(=O)c3c[nH]c(C(C)C)n3)C2)n1 (stereo not drawn) | -19.9 |
| Cc1ccc(CNC(=O)Nc2nnc(C)s2)cn1 | -0.243 |
| Cc1ccc(CC(=O)N2CCc3nnc(N(C)C)cc3C2)cn1 | -8.16 |
| Cc1nccn1C1CCCN(C(=O)c2cc3ccccc3[nH]2)C1 (stereo not drawn) | -12.2 |
| COCCc1noc(CN2CCCC(Cn3nc(C)nc3C)C2)n1 (stereo not drawn) | -6.41 |
| CN(C)[C@@H]1CN(Cc2ccc(O)cc2)C[C@H]1c1cn(C)c2ccccc12 | 2.39 |
| Cc1noc(C)c1CN1CCc2ncc(CN3CCCC3)n2CC1 | 0.78 |
| Cn1ccc(C(=O)N2CCC[C@]3(C[C@@H](OCc4ccccn4)CO3)C2)n1 | 0.333 |
| O=C(C1CCOCC1)N1CC[C@H]2[C@H]1CCN2c1nncs1 | -4.78 |
| CCc1nnc(CN2CCC(C3CCCCCN3C(C)=O)CC2)o1 (stereo not drawn) | -43 |
| COCC(=O)N1CCc2ccccc2C12CCNCC2 | -0.602 |
| CCOCc1cnc2n1CCN(Cc1nc(C)cs1)C2C (stereo not drawn) | 10.2 |
| CCn1cc2c(n1)CN(Cc1ccncc1)CC2COCC1CC1 (stereo not drawn) | 6.59 |
| Cc1nc(COCC2CN(C(N)=O)Cc3nccn3C2)cs1 (stereo not drawn) | 5.3 |
